In ChEMBL document CHEMBL6071149, “Synthesis and photo-induced anticancer activity of new 2-phenylethenyl-1H-benzo[e]indole dyes” (Eur J Med Chem, 2024):
Activity calls are given as the source filed them.

How the values were obtained:
Details in all cases: time 24.0 hrs
[1] = system: ARN-8 cell; assay: Induction of apoptosis in human ARN-8 cells-derived from human A375 cells assessed as increase in cleaved BAX level upto 4 uM pretreated for 4 hrs followed by light irradiation of 10 J/cm2 at 414 nm measured after 20 hrs by Western blot analysis; type: functional, cell-based
How it was run: (§1)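 Compound exposure 4 h, then 414 nm irradiation, then 20 h further incubation. Lysates made in RIPA buffer, separated by SDS-PAGE and blotted to nitrocellulose. Primary antibodies in TBS with 4 % BSA and 0.1 % Tween 20, incubated overnight. Peroxidase secondary antibody with chemiluminescent detection. GAPDH served as loading control.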

[2] = system: G-361; assay: Induction of apoptosis in human G361 cells assessed as decrease in Bcl-2 level upto 4 uM pretreated for 4 hrs followed by light irradiation of 10 J/cm2 at 414 nm measured after 20 hrs by Western blot analysis; type: functional, cell-based; how it was run: as §1
[3] = system: ARN-8 cell; assay: Downregulation of p53 level in human ARN-8 cells-derived from human A375 cells at higher concentration pretreated for 4 hrs followed by light irradiation of 10 J/cm2 at 414 nm measured after 20 hrs by fluorescence based assay; type: functional

Measured: Activity

COc1ccc(/C=C/C2=Nc3ccc4ccccc4c3C2(C)C)cc1[N+](=O)[O-]
active: all assays above
